Laboratory results reported in paper PMC8596596 (Journal of Clinical Pharmacology, 2021).
Where “and” joins values, the source holds several entries; their conditions need not be identical. Equal entries are not always repeated. Where two headings read alike, the source gives them in different places.

Experiments:
healthy elderly subjects [1] = assay: Pupillometry; format: in vivo, human
Summary of the method: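 Pupil images were taken with a digital camera and single flash. Pupil and iris diameters were measured horizontally in pixels, and the pupil/[…] diameter ratio was calculated for each eye. Oral 2 mg, 4 mg or placebo in a crossover design in healthy elderly subjects. Measured twice predose and at 1, 2.5, 4, 7 and 22 h. Mixed-model ANCOVA with baseline covariate against placebo.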

healthy elderly subjects [2] = assay: Saccadic and smooth pursuit eye movements; format: in vivo, human
Summary of the method: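 Subjects followed a horizontally moving target on a screen 58 cm away. The target moved continuously for smooth pursuit and jumped side to side for saccades, and movements were recorded by computer. Oral 2 mg, 4 mg or placebo in a crossover design in healthy elderly subjects; tests predose and at 1, 2.5, 4, 7 and 22 h. Mixed-model ANCOVA with baseline covariate.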

Population PK model = format: in vivo, human; conditions: oral
Summary of the method: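 Nonlinear mixed-effects modelling of plasma concentrations after oral 2 and 4 mg in healthy elderly subjects. 1-, 2- and 3-compartment models were explored, with or without absorption lag time and transit compartments. Between-subject and between-occasion variability were added bottom-up (P < .01). Age, sex, weight and BMI were tested as covariates (forward P < .01, backward P < .001). The final model had 2 compartments with linear elimination.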

healthy elderly subjects [3] = assay: Population PK-PD model; format: in vivo, human
M2 mAChR = conditions: read-out: equilibrium dissociation constant [Kd] for M2; cited from earlier work
healthy elderly subjects [4] = assay: Safety and tolerability; format: in vivo, human; conditions: 2 and 4 mg oral
Summary of the method: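 Safety was monitored through treatment-emergent adverse events, laboratory tests, vital signs and ECG during each period. Randomization gave the 4-mg dose only after the 2-mg study day had been completed. A snack was given within 30 minutes before dosing, and caffeine and nicotine were not allowed. Oral single doses with a 1-week washout.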

healthy elderly subjects [5] = assay: Visual analog scales; format: in vivo, human; conditions: both doses (2 and 4 mg)
Summary of the method: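 Bond and Lader visual analog scales rated alertness, mood and calmness, and nausea was rated on a 100-mm line. Oral 2 mg, 4 mg or placebo in a crossover design in healthy elderly subjects. Ratings were made repeatedly predose and up to 22 h postdose. Analysed by mixed-model ANCOVA with baseline covariate against placebo.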

M5 mAChR = conditions: read-out: equilibrium dissociation constant [Kd] for M5; cited from earlier work
M4 mAChR = conditions: read-out: equilibrium dissociation constant [Kd] for M4; cited from earlier work
M1 mAChR = conditions: read-out: equilibrium dissociation constant [Kd] for M1; cited from earlier work
healthy elderly subjects [6] = assay: N-back task; format: in vivo, human; conditions: vs placebo
healthy elderly subjects [7] = assay: Visual-verbal learning test; format: in vivo, human; conditions: 4 mg oral, vs placebo
Summary of the method: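 A 30-word list was presented. Immediate recall rounds assessed acquisition at 1.5 h postdose, followed by delayed recall and recognition. Subjects received oral 4 mg, 2 mg or placebo in a crossover design; single-occasion test. Analysed by mixed-model ANOVA with treatment and period as fixed factors and subject as random factor, comparing least-squares means with placebo.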

[8] = Plasma pharmacokinetics, noncompartmental analysis; format: in vivo; conditions: human, po
Summary of the method: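 K2-EDTA plasma underwent liquid-liquid extraction and LC-MS/MS: phenyl column, isocratic 0.025% NH4OH in 67% acetonitrile, positive MRM at m/z 312→143, deuterated internal standard. QC levels were 0.300, 1.50 and 8.00 ng/mL. Parameters were obtained by noncompartmental analysis.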

[9] = cited from earlier work
healthy elderly subjects [10] = assay: Finger tapping test; format: in vivo, human; conditions: both doses (2 and 4 mg)
Summary of the method: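 Finger tapping with the index finger of the dominant hand on a computer space bar, as fast as possible. Each session had 5 trials of 10 s, and mean tapping rate and SD were analysed. Oral 2 mg, 4 mg or placebo in a crossover design; tests predose and at 1, 2.5, 4, 7 and 22 h. Mixed-model ANCOVA with baseline covariate.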

healthy elderly subjects [11] = assay: Body sway; format: in vivo, human; conditions: 22 hours postdose
Summary of the method: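 Crossover in healthy elderly subjects given oral 2 mg, 4 mg or placebo. Postural stability was measured with a body sway meter recording movement in a single plane over 2 minutes, with movements integrated. Measured twice predose and at 1, 2.5, 4, 7 and 22 h postdose. Analysis used mixed-model ANCOVA with time and treatment factors and the average baseline as covariate.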

healthy elderly subjects [12] = assay: Adaptive tracking test; format: in vivo, human; conditions: for decrease in mean adaptive tracking test performance: vs placebo
Summary of the method: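 Randomized, double-blind, placebo-controlled 3-way crossover in 12 subjects aged 65–80 years (MMSE ≥28). Single oral doses of 2 or 4 mg test compound or placebo, 1-week washout. Joystick pursuit task: the subject keeps a dot inside a randomly moving circle, whose speed rises with success and falls with failure. Tested twice predose and at 1, 2.5, 4, 7 and 22 h. Mixed-model ANCOVA with baseline covariate; least-squares means versus placebo.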

M3 mAChR = conditions: read-out: equilibrium dissociation constant [Kd] for M3; cited from earlier work
healthy elderly subjects [13] = assay: Mismatch negativity auditory event-related potential; format: in vivo, human; conditions: vs placebo
Summary of the method: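 Passive auditory oddball while subjects watched a silent movie. 750 tones were given (600 frequent, 150 deviant), each 150 ms at 75 dB, at a fixed 2 Hz rate. Event-related potential recorded by EEG. Healthy elderly subjects received oral 2 or 4 mg or placebo in a crossover design with repeated postdose sessions. Compared with placebo by mixed-model analysis.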

healthy subjects [14] = conditions: cited from earlier work
healthy subjects [15] = conditions: cited from earlier work; remark: listed apart in the source

## OC(CCN1CCCCC1)(c1ccccc1)C1CC2C=CC1C2 (centres unmarked) [biperiden]
Healthy elderly subjects [1]; 4 mg oral, vs placebo
  pupil/iris ratio left eye, mean difference: 0.065
  pupil/iris ratio right eye, mean difference: 0.07341
Healthy elderly subjects [1]; 22 hours postdose
  pupil/iris ratio in both eyes, recovery: not normalized 22 hours postdose
Healthy elderly subjects [2]; 2 mg oral, vs placebo
  smooth pursuit, effect: No significant effect
Healthy elderly subjects [2]; 4 mg oral, vs placebo
  smooth pursuit decrease: 3.55 percentage point
Healthy elderly subjects [2]; both doses (2 and 4 mg) vs placebo
  saccadic inaccuracy, peak velocity, or reaction time, effect: No significant effects
Population PK model; human, plasma
  half-life: 29.5 h
Population PK model; population PK estimate
  Absorption rate constant: 2.73 (BOV = 97.7%) /hour
  Clearance: 78.06 (IIV = 172%, BOV = 12%) L/h/F
  Lag time: 0.54 (BOV = 75%) hours
  Volume of distribution—central: 491.40 (IIV = 79.5%) L/F
Healthy elderly subjects [3]
  adaptive tracking, linear concentration-effect slope: −0.98 percentage point/ng/mL
  n-back 0-back accuracy measure, drug effect: No significant effect
  n-back 0-back reaction time, Emax: 288.5 milliseconds
  n-back 0-back reaction time, Hill coefficient: 2.25
  n-back 1-back accuracy measure, linear drug effect slope: -0.011 ng⁻¹ mL⁻¹
  n-back 1-back reaction time, linear drug effect slope: 16.18 ms/ng/mL
  n-back 2-back reaction time, linear drug effect slope: 11.08 ms/ng/mL
M2 mAChR
  Kd: 6.3 ± 0.5 nM
Healthy elderly subjects [4]
  tolerability: well tolerated
Healthy elderly subjects [4]; listed as Biperiden
  tolerability: very well tolerated
Healthy elderly subjects [5]
  VAS Bond and Lader subscales of mood, alertness, and calmness, change: No significant changes
  VAS nausea scores, change: No significant changes
M5 mAChR
  Kd: 6.3 ± 0.1 nM
M4 mAChR
  Kd: 2.4 ± 0.03 nM
M1 mAChR
  Kd: 0.48 ± 0.02 nM
Healthy elderly subjects [6]; 2 mg oral
  n-back reaction time and accuracy, change: No significant change
Healthy elderly subjects [6]; 4 mg oral
  n-back 0-back condition reaction time, mean difference: 37.2 milliseconds
  n-back 1-back condition reaction time, mean difference: 49.9 milliseconds
  n-back 2-back condition accuracy, decrease: 0.06
  n-back task reaction time increase: ≤ 50 millisecond
Healthy elderly subjects [7]
  VVLT second immediate recall round, fewer words recalled: 2.5 words
  VVLT third immediate recall round, fewer words recalled: 2.9 words
[8]; 2 mg
  AUC(0-t): 18.4 ng·h/mL
  Cmax: 3.51 ng/mL
[8]; 4 mg
  AUC(0-t): 39.5 ng·h/mL
  Cmax: 7.45 ng/mL
  Tmax: 2 h
[9]; assumed, oral ref 18
  bioavailability: approximately 33%
[9]; postdose, as stated for previous studies
  Tmax: approximately 1 hour
Healthy elderly subjects [10]
  tapping-test performance, change: No significant changes
Healthy elderly subjects [11]
  body sway, recovery: not normalized 22 hours postdose
Healthy elderly subjects [12]; 2 mg oral
  decrease in mean adaptive tracking test performance: 1.36 percentage point
Healthy elderly subjects [12]; 4 mg oral
  adaptive tracking, change compared with placebo: −2.1 percentage point
  decrease in mean adaptive tracking test performance: 2.10 percentage point and 2.1 percentage point
M3 mAChR
  Kd: 3.9 ± 0.1 nM
Healthy elderly subjects [13]; 2 mg oral
  MMN latency at Fz, increase: 12.1 milliseconds
Healthy elderly subjects [13]; 4 mg oral
  MMN latency at Fz, increase: 13.9 milliseconds

## NC(=O)C(c1ccccc1)(c1ccccc1)[C@@H]1CCN(CCc2ccc3c(c2)CCO3)C1 [darifenacin]
Healthy subjects [14]
  effect on body sway: increase body sway

## CN1[C@@H]2C[C@@H](OC(=O)[C@H](CO)c3ccccc3)C[C@H]1[C@@H]1O[C@@H]12 [scopolamine]
Healthy subjects [15]
  peak saccadic velocity, effect: concentration‐related decrease
